The record followed here is ChEMBL document CHEMBL4613270, “Structure-Activity Relationship Study Enables the Discovery of a Novel Berberine Analogue as the RXRα Activator to Inhibit Colon Cancer” (J Med Chem, 2020).

The structures appear in SMILES notation. Active and inactive are the calls of the source. No cut-off for these calls is given here.

The nature of data set [1]: Toxicity in BALB/c mouse xenografted with human KM12C cells assessed as effect on biochemical parameter by measuring creatinine level at 100 mg/kg, ig dosed daily for 15 days by automatic chemistry analyzer based analysis (reference value: 27.02 +/- 1.22 umol/L). Format: organism-based. Particulars: in vivo, po, 360 h. (In xenograft studies the graft and the host belong to different species.)

The nature of data set [2]: Toxicity in BALB/c mouse xenografted with human KM12C cells assessed as effect on biochemical parameter by measuring triglyceride level at 100 mg/kg, ig dosed daily for 15 days by automatic chemistry analyzer based analysis (reference value: 0.96 +/- 0.056 mmol/L). Type of data set: organism-based. Particulars: in vivo, po, 360 h.
The target of data set [3] is T1, Retinoic acid receptor RXR-alpha (Homo sapiens) (UniProt P19793).
T1 sequence (whole entry): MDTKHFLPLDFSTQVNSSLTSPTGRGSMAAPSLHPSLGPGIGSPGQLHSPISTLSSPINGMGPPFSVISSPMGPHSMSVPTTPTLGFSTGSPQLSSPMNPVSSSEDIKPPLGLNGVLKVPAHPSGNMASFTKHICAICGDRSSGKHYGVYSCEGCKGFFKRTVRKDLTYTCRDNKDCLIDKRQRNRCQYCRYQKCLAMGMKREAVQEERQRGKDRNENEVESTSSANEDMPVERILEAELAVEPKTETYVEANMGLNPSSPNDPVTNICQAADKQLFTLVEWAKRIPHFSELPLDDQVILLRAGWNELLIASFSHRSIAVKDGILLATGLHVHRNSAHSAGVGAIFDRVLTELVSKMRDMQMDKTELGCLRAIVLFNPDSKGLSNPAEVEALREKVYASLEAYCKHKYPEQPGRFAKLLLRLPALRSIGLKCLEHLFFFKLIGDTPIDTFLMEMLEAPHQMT
Description: In-vivo activation of RXRalpha in BALB/c mouse xenografted with human KM12C cells assessed as effect on Ki67 protein expression at 100 mg/kg, ig dosed daily for 15 days by immunohistochemistry analysis. Type of data set: functional, organism-based.

Data set [4] has as its target T1, Retinoic acid receptor RXR-alpha (Homo sapiens). Briefly: Activation of RXRalpha (unknown origin) expressed in human SW620 cells co-expressing beta-catenin and c-Cbl assessed as induction of beta-caten interaction with c-Cbl at 40 to 80 uM incubated for 15 hrs by mammalian two-hybrid assay. Type of data set: cell-based. To be noted: SW-620. The essentials:
(§1)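 Mammalian two-hybrid: cells co-transfected by lipofection with pBIND-β-catenin/S33Y plus pACT-RXRα (RXRα–β-catenin) or pACT-c-Cbl (β-catenin–c-Cbl); 20 h after transfection, compound added for 15 h; cells lysed in passive lysis buffer, 4 °C, 1 h; firefly and Renilla luciferase read by dual-luciferase kit.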

A short description of data set [5]: Toxicity in BALB/c mouse xenografted with human KM12C cells assessed as effect on biochemical parameter by measuring calcium level at 100 mg/kg, ig dosed daily for 15 days by automatic chemistry analyzer based analysis (reference value: 2.27 +/- 0.059 mmol/L). Type of data set: organism-based. Particulars: in vivo, po, 360 h.
Data set [6] concerns KM12C. Briefly: Inhibition of cell proliferation of human KM12C cells incubated for 15 hrs by MTT assay. Type of data set: functional, cell-based. A digest of the protocol: (§2)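 Cells plated at 1×10⁴ per well, incubated overnight at 37 °C, then exposed to a concentration series for 15 h. MTT (5 mg/mL stock) added for 4 h at 37 °C. Formazan dissolved in DMSO and absorbance read at 570 nm. IC50 derived from the dose-response curve.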

In data set [7] the target is T1, Retinoic acid receptor RXR-alpha (Homo sapiens). Description: Activation of RXRalpha in human SW620 cells assessed as increase in p21 (WAF1/CIP1) protein expression at 40 to 80 uM incubated for 15 hrs by Western blot analysis. Format: cell-based. To be noted: SW-620.
Data set [8] has the same target. Briefly: Activation of RXRalpha in human HCT116 cells assessed as reduction in Cdc2 protein expression at 30 to 60 uM incubated for 15 hrs by Western blot analysis. Type of data set: cell-based. Particulars: HCT-116.
The target is the same in data set [9]. Briefly: Activation of RXRalpha in human SW620 cells assessed as reduction in Cdc2 protein expression at 40 to 80 uM incubated for 15 hrs by Western blot analysis. To be noted: SW-620. Type of data set: cell-based.
Data set [10] has the same target. Briefly: Activation of RXRalpha in human HCT116 cells assessed as reduction in Cdc2 mRNA expression at 30 to 60 uM incubated for 15 hrs by real-time PCR analysis. Format: cell-based. To be noted: HCT-116.
The nature of data set [11]: MRT (infinity) in Sprague-Dawley rat at 100 mg/kg, ig measured after 0.083 to 36 hrs by LC-MS/MS analysis. Type of data set: ADME, organism-based. Particulars: in vivo, po. A digest of the protocol: (§3)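 SD rats (200 ± 20 g) randomized to three groups; single intragastric dose of 100 mg/kg or vehicle (0.5% CMC-Na). Tail-vein blood (0.5 mL) drawn at 0.083, 0.25, 0.5, 1, 2, 4, 8, 12, 24 and 36 h. Plasma separated by centrifugation at 2000 rpm for 10 min, frozen at -80 °C, then quantified by LC-MS/MS.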

The subject of data set [12] is HCT-116. Description: Inhibition of cell proliferation of human HCT116 cells incubated for 15 hrs by MTT assay. Format: functional, cell-based. To be noted: HCT-116, 15 h. A digest of the protocol:
as §2
For orientation: Tetrazolium dyes change colour on reduction, which living cells bring about.

Data set [13] can be described thus: Bioavailability in Sprague-Dawley rat at 100 mg/kg, ig measured after 0.083 to 36 hrs by LC-MS/MS analysis. Format: ADME, organism-based. To be noted: in vivo, po. The essentials: as §3
Data set [14] has as its target T1, Retinoic acid receptor RXR-alpha (Homo sapiens). Description: Activation of RXRalpha (unknown origin) expressed in human KM12C cells co-expressing beta-catenin assessed as induction of RXRalpha interaction with beta-catenin at 25 to 50 uM incubated for 15 hrs by mammalian two-hybrid assay. Type of data set: cell-based. The essentials: as §1
Data set [15] is described as follows: Toxicity in BALB/c mouse xenografted with human KM12C cells assessed as effect on biochemical parameter by measuring TBIL level at 100 mg/kg, ig dosed daily for 15 days by automatic chemistry analyzer based analysis (reference value: 0.28 +/- 0.024 umol/L). Type of data set: organism-based. To be noted: in vivo, po, 360 h.
Data set [16] deals with T1, Retinoic acid receptor RXR-alpha (Homo sapiens). Briefly: In-vivo activation of RXRalpha in BALB/c mouse xenografted with human KM12C cells assessed as induction of beta-catenin protein degradation at 100 mg/kg, ig dosed daily for 15 days by Western blot analysis. Format: functional, organism-based.
For data set [17] the target is unchanged. Description: In-vivo activation of RXRalpha in BALB/c mouse xenografted with human KM12C cells assessed as effect on PCNA protein expression at 100 mg/kg, ig dosed daily for 15 days by immunohistochemistry analysis. Format: functional, organism-based.
For data set [18] the target is unchanged. Briefly: Activation of RXRalpha in human HCT116 cells assessed as induction of beta-catenin protein degradation at 30 to 60 uM incubated for 15 hrs by Western blot analysis. Type of data set: cell-based. Particulars: HCT-116. (In general: In western blotting, separated proteins are transferred to a membrane and probed.)
Data set [19] has the same target. Briefly: Activation of RXRalpha in human HCT116 cells assessed as reduction in c-Myc mRNA expression at 30 to 60 uM incubated for 15 hrs by real-time PCR analysis. Format: cell-based. To be noted: HCT-116.
Data set [20] is described as follows: Toxicity in BALB/c mouse xenografted with human KM12C cells assessed as effect on biochemical parameter by measuring ALT level at 100 mg/kg, ig dosed daily for 15 days by automatic chemistry analyzer based analysis (reference value: 24.18 +/- 0.77 U/L). To be noted: in vivo, po, 360 h. Type of data set: organism-based.
Data set [21] concerns the target T1, Retinoic acid receptor RXR-alpha (Homo sapiens). Briefly: Induction of conformational changes in His-tagged RXRalpha LBD (unknown origin) expressed in Escherichia coli strain BL21 (DE3) at 5 uM by circular dichroism spectroscopic assay. The essentials: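 His-RXRα-LBD expressed in E. coli BL21(DE3) (0.1 mM IPTG, 16 °C, 16 h), Ni-NTA purified, diluted to 1 µM in 0.01 M phosphate buffer; compound 5 µM (0.01% DMSO). CD spectra recorded 180-260 nm at 25 °C, 0.1 cm path, 1 nm bandwidth, 20 nm/min, 5 min after compound addition.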

`COc1ccc2cc3[n+](cc2c1OC)CCc1cc2c(cc1-3)OCO2.[Cl-]` [BERBERINE CHLORIDE]: the Activity was 24.36 µmol/L in [1]; 0.77 mmol/L in data set [2]; 2.13 mmol/L in data set [5]; 0.26 µmol/L in [15]; 27.9 U/L in data set [20]. The result in data set [3], in data set [4], in [7], in [8], in [9] and in data set [10] was Active. Moreover, the outcome in data set [14], in [16], in data set [17], in data set [18], in data set [19] and in data set [21] was Active. Further, the figures for the IC50 in [6] and in data set [12] were 76.3 µM and 83.1 µM, respectively. For the same compound, the MRT inf (usually a mean duration of stay, worked out from the concentration-time curve) in data set [11] is 31.5 h. Moreover, in data set [13], the bioavailability (usually the share of a dose that reaches the circulation, judged against a reference dose that is usually intravenous) worked out at 0.544%.

As to `COc1ccc2c(c1)CC[n+]1cc3c(OC)cccc3cc1-2.[Cl-]`, the Activity is 28.95 µmol/L in data set [1]; 0.74 mmol/L in data set [2]; 2.23 mmol/L in data set [5]; 0.21 µmol/L in data set [15]; 27.2 U/L in data set [20]. Also, the result in [3], in data set [4], in data set [7], in data set [8], in [9] and in data set [10] was Active. Also, the result in data set [14], in [16], in data set [17], in data set [18], in data set [19] and in data set [21] was Active. Moreover, the IC50 – broadly, the point on the concentration scale where inhibition reaches its midpoint – in [6] was 31.1 µM; in data set [12] it was 27.2 µM. For the same compound, in data set [11], the mean residence time (MRT inf) was found to be 15.7 h. In data set [13], this compound had a bioavailability of 14.2%.
